In the library only some 3.6% were active in any assay of this set; here they are far more common.
FGF22 binding-1 – binders of recombinant human FGF22 by thermal shift; Q9HCT0; activity (Tm shift, normalised), % at 9.99 µM; actives 1.5% (n = 340,000); SYPRO orange fluorescence; percent of sucrose octasulfate shift, DMSO zero;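 active = mean Tm shift, scaled 0 neutral to 100 positive control, at about 1.3% or above, every replicate too, limit read from the data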
Target sequence (Q9HCT0 whole entry, looked up): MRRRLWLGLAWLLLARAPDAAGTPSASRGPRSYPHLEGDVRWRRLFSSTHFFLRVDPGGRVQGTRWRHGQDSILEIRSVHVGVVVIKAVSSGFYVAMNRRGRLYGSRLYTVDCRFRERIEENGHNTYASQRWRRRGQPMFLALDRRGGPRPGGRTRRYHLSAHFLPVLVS
HCV NS3 hel inh – HCV NS3 helicase inhibition | NS3 helicase DNA unwinding, Cy5 molecular beacon fluorescence | inhibition, % at 10.9 µM | actives 0.56% (n = 290,000) | AID 1800;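 active = inhibition above the mean of all tested compounds plus 3 SD, set per campaign, cut at about 35% in these data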;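 also: 0% = DMSO wells and 100% = thioflavine S control wells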
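System: NS3 helicase fragment of HCV / Schedule: 1 h at 25 °C / Control set: DMSO alone as 0% and 110 µM thioflavine S as 100% / Reagent: Cy5/quencher beacon DNA duplex and ATP to start / Technique: Cy5 fluorescence / Replication: singlicate / Evaluation: % inhibition of end-to-start signal ratio versus controls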
DNA FID counter – fluorescent intercalator displacement, NS3 helicase counter-screen; DNA fluorescent intercalator displacement, fluorescence; inhibition, % at 7.9 µM; actives 0.17% (n = 290,000); AID 1845; in the data active = inhibition above about 37%;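 also: 0% = vehicle and 100% = reference compound; higher means more ethidium bromide displaced from hairpin DNA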
EBNA-1 inhibitor – blocks EBNA-1 binding to DNA; EBNA-1 DNA binding, fluorescence polarization; inhibition, % at 14.8 µM; AID 1950; actives 0.34% (n = 300,000); in the data active = inhibition above about 28%
GRIN3A LBD mod – NR3A (human) ligand-binding domain modulation. NR3A LBD differential scanning fluorimetry, Tm shift; 0% = protein alone, 100% = glycine-bound protein. Tm shift relative to glycine control, % at 25 µM. actives 2.5% (n = 340,000). AID 1259313;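 active = melting temperature shift of at least 10% of the positive control shift, at one fixed dose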
ZTA counter – ZTA (EBV) inhibition in EBNA-1 counter-screen; P03206; inhibition, % at 11 µM; ZTA-DNA binding, fluorescence polarization; actives 0.15% (n = 320,000); in the data active = inhibition above about 33%
Target sequence (P03206 whole entry, looked up): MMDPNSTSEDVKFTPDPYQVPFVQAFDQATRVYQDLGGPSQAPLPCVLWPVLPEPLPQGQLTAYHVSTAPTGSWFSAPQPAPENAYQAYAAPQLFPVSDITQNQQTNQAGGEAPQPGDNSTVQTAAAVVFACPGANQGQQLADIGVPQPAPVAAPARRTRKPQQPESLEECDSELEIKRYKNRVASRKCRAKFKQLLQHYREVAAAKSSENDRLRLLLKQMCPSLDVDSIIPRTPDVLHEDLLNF
FGF22 binding-2 – binds human FGF22 shifting its melting temperature; actives 2% (n = 1,000); AID 720646; recombinant FGF22 thermal shift, SYPRO orange fluorescence; shares compounds with FGF22 binding-1; thermal shift activity, °C (ΔTm) at 38 µM;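 active = fitted rise in melting shift crosses a set limit at or below the top valid dose tested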
TSA no protein – counter-screen for FGF22 binders: compound-only thermal shift, no protein | AID 743019 | actives 2% (n = 1,000) | AC50, µM (series often up to 38 µM) | compound-only SYPRO orange thermal shift counter-screen | shares compounds with FGF22 binding-1;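 active = rising signal whose fitted curve reaches the 0.54 level within the top valid dose, showing a melting point, actives reach about 13 µM in these data; inactive = the rest, including activity in the opposite direction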; also: value is where the raw curve crosses a fixed level and not half-maximal
Active calls of the source: *; i = inactive; / = not tested or not shown; [ ] = remark or other dose.

SMILES | FGF22 binding-1 | HCV NS3 hel inh | DNA FID counter | EBNA-1 inhibitor | GRIN3A LBD mod | ZTA counter | FGF22 binding-2 | TSA no protein
COc1ccc(/C=N/Nc2ccc([N+](=O)[O-])cc2)cc1O | 1.8* | -6.0 | 20.8 | 9.1 | 27.0* | 10.7 | / | i
O=C(Nc1ccccn1)c1ccc(Br)s1 | 0.0 | 2.7 | -8.6 | -6.5 | 1.9 | -6.5 | / | /
CN(C)CC(=O)Nc1ccc2c(c1)[C@H]1C[C@@H](CC(=O)NCC3CC3)O[C@H](CO)[C@H]1O2 | 1.3* | / | / | / | / | / | -0.018 | i
CC(C)NC(=O)Nc1ccc2c(c1)C(=O)N([C@H](C)CO)C[C@H](C)[C@@H](CN(C)C(=O)Nc1cccc3ccccc13)O2 | 0.1 | / | / | / | / | / | / | /
COc1ccc(S(=O)(=O)N(C(C)=O)c2ccc(OC(C)=O)c3ccccc23)cc1[N+](=O)[O-] | 1.5* | -5.6 | 0.3 | -4.2 | -1.3 | 6.9 | -0.014 | i
Cc1ccc(S(=O)(=O)N(CC(=O)Nc2cccc([N+](=O)[O-])c2)C2CCCCC2)cc1 | / | -4.7 | 1.7 | -8.4 | -2.9 | -19.6 | / | /
O=C(N/N=C/c1ccncc1)c1cc2ccccc2o1 | 1.8* | 8.0 | -4.8 | -4.7 | 4.7 | 8.9 | 0.023 | i
C[C@@H]1CN([C@@H](C)CO)C(=O)c2cc(NC(=O)C3CC3)ccc2O[C@H]1CN(C)Cc1ccc(-c2ccccc2)cc1 | -0.2 | / | / | / | / | / | / | /
CCC(=O)N1CC2(C1)CN(C(C)=O)[C@H](CO)c1[nH]c3cc(OC)ccc3c12 | 0.2 | / | / | / | / | / | / | /
Cc1c(/C=N\NC(=O)c2cccc(F)c2)cnn1C | 2.0* | -13.4 | -13.4 | 15.8 | -0.7 | 0.1 | 0.168 | i
O=C(C(=O)N1CCC(CNS(=O)(=O)Cc2ccccc2)CC1)c1cccs1 | 27.0* | / | / | / | / | / | 0.071 | i
O=C(C[C@@H]1CC[C@H]2[C@@H](COC[C@@H](O)CN2Cc2cc(F)ccc2F)O1)NCc1ccc(F)cc1 | 2.4* | / | / | / | / | / | -0.061[42 µM] | i
O=C(Nc1cccc([N+](=O)[O-])c1)c1ccccc1 | 0.9 | 10.0 | 3.3 | 8.6 | -8.6 | 2.4 | / | /
Cc1cccc(S(=O)(=O)c2c(N)n(/N=C/c3ccccc3)c3nc4ccccc4nc23)c1 | / | 1.7 | -2.4 | 5.5 | 1.8 | 2.7 | / | /
COc1cccc(NC(=O)OCCN2CCN(Cc3ccccc3)CCC2=O)c1 | 1.5* | 2.7 | -13.6 | 4.8 | 3.1 | 4.7 | 0.162 | i
CCc1nnc(NS(=O)(=O)c2ccc(NC(=S)NC(=O)/C=C/c3ccc([N+](=O)[O-])cc3)cc2)s1 | 2.5* | 1.1 | -26.1 | -3.0 | -6.1 | -1.4 | -0.005 | i
CCOC(=O)c1cnc2ccc(C)cc2c1Sc1ccccc1 | / | -5.1 | -18.6 | 1.3 | 0.5 | -8.9 | / | /
CCOc1ccc(NC(=O)c2ccc(S(=O)(=O)N3CCOCC3)cc2)cc1 | -0.1 | 1.0 | -23.1 | 0.9 | -27.2 | -7.1 | / | /
O=C(Nc1ccc(F)cc1)N[C@@H]1CC[C@H](CCn2cc(-c3ccccc3F)nn2)O[C@H]1CO | 2.9* | / | / | / | / | / | 0.104 | i
CCCNC(=S)N1CCN(c2nc(-c3cccc(OC)c3)cs2)CC1 | -0.1 | -6.5 | -12.1 | -9.4 | 1.3 | -0.6 | / | /
COc1ccc2c3c([nH]c2c1)[C@H](CO)N(CC1CC1)CC31CCN(S(=O)(=O)c2cccc(F)c2)CC1 | -0.2 | / | / | / | / | / | / | /
Nc1n[nH]c(=S)n1/N=C1/C(=O)Nc2ccccc21 | 1.8* | -2.3 | 0.5 | / | 26.3* | / | 0.05 | i
COCC(=O)Nc1ccc2c(c1)[C@H]1C[C@@H](CC(=O)NCCN3CCCCC3)O[C@H](CO)[C@H]1O2 | 1.3* | / | / | / | / | / | 0.065 | i
NC(c1ccc(F)c(F)c1)c1nc(-c2cncnc2)cs1 (configuration not stated) | 37.9* | / | / | / | / | / | 0.11 | i
O=C(NCC[C@@H]1CC[C@@H](NC(=O)C2CCOCC2)[C@H](CO)O1)Nc1ccc(Cl)cc1 | 1.4* | / | / | / | / | / | 0.147[42 µM] | i
CC(C)NC(=O)Nc1ccc2c(c1)C(=O)N([C@H](C)CO)C[C@H](C)[C@@H](CN(C)C(=O)NC(C)C)O2 | 1.6* | / | / | / | 2.3 | / | 0.135 | i
O=C(Nc1ccc(S(=O)(=O)Nc2ccccn2)cc1)c1cccc([N+](=O)[O-])c1 | 35.9* | -1.9 | 4.2 | -1.3 | -9.9 | 13.4 | 0.108 | i
